Source: PubChem (several laboratories)
Hits are enriched below; roughly 2.2% of the tested compounds scored in any of these assays.
RanGTP-Imp inh – inhibitors of RanGTP-importin-beta interaction, primary screen, biochemical, FRET, CFP-Ran, YFP-importin-beta, homogeneous; 300,000 compounds, 1.1% hits; inhibition, % (no concentration beside the values); cell-free CFP-Ran/YFP-importin-beta FRET ratio; AID 2216, 2009; Ran GTPase (GTP-bound) - importin-beta complex;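 active = more than half of the replicate wells show a fall in the fluorescence ratio signal beyond about 16%, limit read from the data, passing the limit was not always enough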;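 note: 0% = DMSO wells and 100% = Ran loaded with GDP instead of GTP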
Tb hexokinase – Trypanosoma brucei hexokinase 1 inhibitors, primary screen, biochemical, G6PDH-coupled NADH absorbance, MLSCN library | hexokinase 1 [Trypanosoma brucei] | recombinant TbHK1, G6PDH-coupled NADH A340 | inhibition, % at 10 µM | 220,000 compounds, 0.11% hits | AID 1430, 2008;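 active = inhibition of 50% or more in the single-dose primary screen; inactive = inhibition below 50%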
Hck Nef HTS – inhibitors of Nef-activated human Hck kinase, primary screen, biochemical, Z-Lyte FRET, 384-well, Hck-YEEI. inhibition, % at 20 µM. Recombinant Hck-YEEI plus Nef, Z-Lyte FRET kinase assay. 220,000 compounds, 0.68% hits. AID 463187, 2010;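 active = Hck-Nef kinase inhibition above about 50%, limit read from the data; inactive = inhibition below that limit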;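 note: 0% = DMSO with Hck plus Nef and 100% = Hck alone without Nef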
14-3-3 Bad inh – inhibitors of 14-3-3 zeta/Bad binding, primary screen, biochemical, TR-FRET, bovine 14-3-3 zeta; 14-3-3 protein zeta/delta (Bos taurus), P63103; TR-FRET 14-3-3zeta/Dy647-pBad peptide displacement, 1 h; inhibition, % at 21.7 µM; 220,000 compounds, 0.71% hits;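 active = inhibition above about 70%, limit read from the data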;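 note: 0% = full 14-3-3 plus peptide FRET controls and 100% = background without 14-3-3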
Target sequence (P63103 whole entry, looked up): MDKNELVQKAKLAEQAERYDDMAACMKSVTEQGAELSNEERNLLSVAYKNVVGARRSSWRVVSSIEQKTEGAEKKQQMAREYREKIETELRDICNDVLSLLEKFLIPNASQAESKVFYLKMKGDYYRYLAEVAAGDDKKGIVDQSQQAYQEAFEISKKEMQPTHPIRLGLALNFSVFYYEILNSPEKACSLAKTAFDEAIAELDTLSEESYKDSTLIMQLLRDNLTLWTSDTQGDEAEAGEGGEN
Runt-SMMHC FRET – inhibitors of RUNX1 Runt–CBFb-SMMHC binding, primary screen, biochemical, FRET, Cerulean-Runt, Venus-CBFb-SMMHC, uHTS; Runt-related transcription factor 1 (Homo sapiens) + Core-binding factor subunit beta …; Cerulean-Runt/Venus-CBFb-SMMHC FRET ratio 530/480, 1 h; inhibition, % at 20 µM; 220,000 compounds, 0.74% hits; AID 1434, 2008;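 active = mean inhibition across duplicate retests at 20 µM reaching about 50%, limit read from the data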;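 note: 0% = DMSO wells and 100% = wells with excess untagged CBFb-SMMHC; inhibitors lower the FRET ratio by blocking Runt binding to CBFb-SMMHC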
Runt-CBFb FRET – inhibitors of RUNX1 Runt–CBFb binding, primary screen, biochemical, FRET, Cerulean-Runt, Venus-CBFb, uHTS. Cerulean-Runt/Venus-CBFb FRET ratio 530/480, 1 h. 220,000 compounds, 0.46% hits. Runt-related transcription factor 1 (Homo sapiens) + Core-binding factor subunit beta …. inhibition, % at 20 µM. AID 1496, 2009;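 active = inhibition over about 50% at 20 µM in the single-dose screen, limit read from the data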;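 note: 0% = DMSO wells and 100% = excess unlabeled CBFb competitor control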
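Assay system: Cerulean-Runt domain / Medium: Tris 50 mM pH 7.5, KCl, K2SO4, 0.01% BSA / Timing: protein complex preformed 1 h, compound exposure 1 h, room temperature, dark / Measured by: FRET, excitation 422 nm, emission at 530 and 480 nm / Evaluation: loss of energy transfer signal / Control set: 5 µM unlabeled CBFb as full-inhibition high control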
* marks the source's active call; other numbers are inactive results; . = no result shown.

SMILES	RanGTP-Imp inh	Tb hexokinase	Hck Nef HTS	14-3-3 Bad inh	Runt-SMMHC FRET	Runt-CBFb FRET
O=C1OCC2OC(O)C(O)C(O)C2OC(=O)c2cc(O)c(O)c(O)c2-c2c(O)c(O)c3oc(=O)c4c(c(O)c(O)c5oc(=O)c2c3c54)-c2c1cc(O)c(O)c2O (stereo not given)	.	54*	4	75*	6	43
Cc1ccc(/C=C/C(=O)N2CCCC(C(N)=O)C2)o1 (stereo not given)	3	-37	-68	-4	3	15
Cn1c(C(=O)N2CCc3ccccc3C2)cc2c(=O)n3ccccc3nc21	1	32	29	.	79*	21
CC(=O)CN1Cc2ccccc2/C1=N\C(=O)Nc1ccccc1	2	3	0	-12	-1	-1
COc1cc(CN2CCSCC2)cc(OC)c1OC	1	1	-1	44	-2	0
C/C(CCc1ccc2c(c1)OCO2)=N\NC(=O)c1ccccc1	-3	-5	-1	4	4	0
CCOc1ccccc1N=c1oc2cc(O)ccc2cc1C(=O)NCC1CCCO1 (stereo not given)	180*	-24	59*	1	59*	53*
CC(=O)Nc1ccc([C@H]2[C@H](C)CC[C@H]3C(=O)N4[C@@H](CC[C@@H](C)[C@@H]4c4ccc(NC(C)=O)cc4)C(=O)N32)cc1	1	-2	-5	-9	-2	-1
CC(NC(=O)c1cnccn1)c1ccc(S(N)(=O)=O)cc1 (stereo not given)	8	-4	6	3	-5	2
CC(=O)N1c2ccccc2Nc2ccccc21	0	-2	8	-3	3	-1
O=C(O)COc1ccc2c(c1)O/C(=C\c1cccs1)C2=O	14	-44	14	2	56*	18
FC(F)(F)c1ccc(Cl)c(NC(=S)NC2CC2)c1	-4	3	5	-6	1	2
CCCC(C(=O)NCc1ccco1)N(C(=O)CNS(=O)(=O)c1ccccc1)c1ccccc1OC (stereo not given)	0	7	1	-5	-2	0
O=C(NCc1ccco1)C1CCN(Cc2ccc(F)cc2)CC1	-1	0	-9	80*	-2	1
O=C1NC(=S)N/C1=C/c1cccc([N+](=O)[O-])c1	6	-1	19	7	2	2
Cc1cccn2c(=O)c3cc(S(=O)(=O)c4ccccc4)c(=N)n(Cc4ccc(F)cc4)c3nc12	-2	.	.	.	.	.
COC(=O)C1=C(C(=O)OC)C2C(C)=CC(C)=CN2C(C(=O)OC)=C1C(=O)OC (stereo not given)	72*	-3	3	-12	9	2
CCc1nc(NC(C)C)c2oc3ccccc3c2n1	1	-8	4	76*	-3	.
CCCn1nc(NC(=O)c2cccs2)c2cc3cc(C)ccc3nc21	72*	-16	14	8	80*	49
CCOC(=O)C1=C(O)/C(=C/c2ccc(C)o2)SC1=NC(=O)c1ccccc1C	.	-4	55*	.	.	.
Cc1ccc(CNC(=O)CCNS(=O)(=O)c2ccc3c(c2)c(=O)n(C)c(=O)n3C)cc1	8	-7	0	3	2	-1
O=C(CN1CCCCC1)Nc1c2c(nc3ccccc13)N(c1ccccc1)CC2	3	-7	91*	71*	5	0
CC(=O)N1CCc2c(sc(NC(=O)C3CC3)c2-c2nc3ccccc3s2)C1	24*	-18	3	-9	-16	6
N#Cc1c(N)n(-c2ccc(C(=O)O)cc2)c2nc3ccccc3nc12	50*	-2	43	4	82*	92*
CCCCC(=O)Nc1ccc(NC(=O)c2cnccn2)cn1	172*	0	-15	-4	-1	1
N#Cc1cc(Oc2cccc3cccnc23)c(-n2nnc3ccccc32)cc1C#N	21*	-7	0	-7	-62	-21
CCOc1ccc(-c2csc(NC(=O)CSCC(=O)O)n2)c2ccccc12	0	-10	16	1	97*	27
